What follows are compounds tested against T1, Proto-oncogene tyrosine-protein kinase Src (Homo sapiens, UniProt P12931) (assay: Inhibition of Src Kinase at 5 mM ATP).
Summary of the method: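 Same Src ELISA format: enzyme at 3 units/reaction, cdc2 peptide substrate, Tris-HCl pH 7.5/MgCl₂/EGTA/Na₃VO₄ buffer, and 10 min compound preincubation at 30 °C. ATP is raised to 5 mM to start the reaction, which runs 1 h at 30 °C. It is quenched with EDTA and phosphorylation is read by ELISA.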

T1 sequence (P12931 2-536 limits assumed): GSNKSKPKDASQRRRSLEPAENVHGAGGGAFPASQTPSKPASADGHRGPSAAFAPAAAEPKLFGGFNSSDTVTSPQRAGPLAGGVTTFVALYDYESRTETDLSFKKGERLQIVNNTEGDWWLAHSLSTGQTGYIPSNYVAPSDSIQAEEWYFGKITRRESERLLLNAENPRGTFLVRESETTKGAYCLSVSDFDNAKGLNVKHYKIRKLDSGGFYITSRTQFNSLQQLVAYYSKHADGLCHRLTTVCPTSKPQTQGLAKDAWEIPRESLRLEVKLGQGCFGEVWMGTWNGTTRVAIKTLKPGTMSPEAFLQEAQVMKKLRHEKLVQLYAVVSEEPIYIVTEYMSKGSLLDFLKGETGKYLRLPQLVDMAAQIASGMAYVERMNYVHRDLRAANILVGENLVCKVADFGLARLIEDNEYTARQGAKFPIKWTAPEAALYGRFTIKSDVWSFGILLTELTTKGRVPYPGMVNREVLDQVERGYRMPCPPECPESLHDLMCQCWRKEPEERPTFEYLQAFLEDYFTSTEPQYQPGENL

| IC50 [nM] | SMILES |
| --- | --- |
| 270 | COc1cc2ncc(C#N)c(Nc3ccc(Cl)cc3Cl)c2cc1OC |

Each compound was assayed against T1, Proto-oncogene tyrosine-protein kinase Src (assay: Inhibition of Src Kinase at 0.1 mM ATP).
Summary of the method: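 Compound is preincubated 10 min at 30 °C, then the reaction is started with ATP (100 μM final) and run 1 h at 30 °C. It is stopped with EDTA and read by ELISA for tyrosine phosphorylation. Compounds are run in duplicate; values are the mean of at least two determinations.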

| IC50 [nM] | SMILES |
| --- | --- |
| 23 | COc1cc2ncc(C#N)c(Nc3ccc(Cl)cc3Cl)c2cc1OC |

These compounds were tested against T1, Proto-oncogene tyrosine-protein kinase Src (assay: Inhibitory activity against human c-Src Kinase was measured using ELISA assay).
Summary of the method: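 Src (3 units/reaction) and cdc2 substrate peptide were preincubated with compound for 10 min at 30 °C in 50 mM Tris-HCl pH 7.5, 10 mM MgCl2, 0.1 mM EGTA and 0.5 mM Na3VO4. ATP was added to 100 μM final, the reaction ran 1 h at 30 °C, and EDTA stopped it. Phosphotyrosine was read by ELISA kit.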

| IC50 [nM] | SMILES |
| --- | --- |
| 220 | COc1cc2ncc(C#N)c(Nc3ccc(Cl)cc3Cl)c2cc1OCCCN1CCOCC1 |
| 3.8 | COc1cc2c(Nc3ccc(Cl)cc3Cl)c(C#N)cnc2cc1OCCCN1CCOCC1 |
| 8.7 | COc1cc2c(Nc3ccc(Cl)cc3Cl)c(C#N)cnc2cc1OCCCN1CCN(C)CC1 |
| 40 | COc1cc2ncc(C#N)c(Nc3cc(Cl)ccc3Cl)c2cc1OC |
| 57 | COc1cc2ncc(C#N)c(Nc3ccc(Cl)c(Cl)c3)c2cc1OC |
| 15 | COc1cc2ncc(C#N)c(Nc3ccc(Br)cc3Cl)c2cc1OC |
| 19 | N#Cc1cnc2cc(OCCCN3CCOCC3)c(OCCCN3CCOCC3)cc2c1Nc1ccc(Cl)cc1Cl |
| 95 | COc1cc2ncc(C#N)c(Nc3ccccc3Cl)c2cc1OC |
| 200 | COc1ccc2c(Nc3ccc(Cl)cc3Cl)c(C#N)cnc2c1 |
| 90 | COc1cc2ncc(C#N)c(Nc3cccc(Cl)c3Cl)c2cc1OC |
| 11 | CCOc1cc2ncc(C#N)c(Nc3ccc(Cl)cc3Cl)c2cc1OCC |
| 30 | COc1cc2ncc(C#N)c(Nc3ccc(Cl)cc3Cl)c2cc1OC |
| 53 | COc1cc2ncc(C#N)c(Nc3ccc(Cl)cc3F)c2cc1OC |
| 160 | CCCCOc1cc2ncc(C#N)c(Nc3ccc(Cl)cc3Cl)c2cc1OCCCC |
| 320 | COc1ccc2ncc(C#N)c(Nc3ccc(Cl)cc3Cl)c2c1 |
| 10 | COc1cc2ncc(C#N)c(Nc3ccc(Cl)cc3Br)c2cc1OC |
| 6.2 | COc1cc2ncc(C#N)c(Nc3ccc(Cl)cc3I)c2cc1OC |
| 95 | COc1cc2ncc(C#N)c(Nc3ccc(I)cc3Cl)c2cc1OC |
| 3.5 | COc1cc2c(Nc3ccc(Cl)cc3Cl)c(C#N)cnc2cc1OCCCN1CCC(O)CC1 |

More lines, now with the values behind:

| SMILES | IC50 [nM] |
| --- | --- |
| COc1cccc2ncc(C#N)c(Nc3ccc(Cl)cc3Cl)c12 | 1200 |
| COc1cc2ncnc(Nc3ccc(Cl)cc3Cl)c2cc1OC | 250 |
| COc1cc2ncc(C#N)c(Nc3c(Cl)cccc3Cl)c2cc1OC | 61 |
| COc1cc2ncc(C#N)c(Nc3cc(Cl)cc(Cl)c3)c2cc1OC | 1100 |
| COc1cc2ncc(C#N)c(Nc3ccc(Cl)cc3)c2cc1OC | 53 |
| COc1cc2ncc(C=O)c(Nc3ccc(Cl)cc3Cl)c2cc1OC | 250 |
| COc1cc2nccc(Nc3ccc(Cl)cc3Cl)c2cc1OC | 84 |
| COc1cc2ncc(C#N)c(Sc3ccc(Cl)cc3Cl)c2cc1OC | 2200 |

Each compound was assayed against T1, Proto-oncogene tyrosine-protein kinase Src (assay: Inhibition of Src Kinase at 1 mM ATP).
Summary of the method: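 Src ELISA kinase assay with Src (3 units/reaction) and cdc2 substrate peptide in Tris-HCl pH 7.5 buffer with MgCl₂, EGTA and vanadate. After a 10 min, 30 °C preincubation with compound, the reaction is started with ATP raised to 1 mM and run 1 h at 30 °C. It is stopped with EDTA and phosphotyrosine is detected by ELISA.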

| IC50 [nM] | SMILES |
| --- | --- |
| 130 | COc1cc2ncc(C#N)c(Nc3ccc(Cl)cc3Cl)c2cc1OC |

The compounds below were run against T1, Proto-oncogene tyrosine-protein kinase Src (assay: Inhibition of Src Kinase at 1 uM).

| inhibition [%] | SMILES |
| --- | --- |
| < 20 | COc1cc2ncc(CO)c(Nc3ccc(Cl)cc3Cl)c2cc1OC |
| 24 | COc1cc2ncc(C#N)c(NCc3ccc(Cl)cc3Cl)c2cc1OC |
| < 20 | COc1cc2ncc(C(=O)O)c(Nc3ccc(Cl)cc3Cl)c2cc1OC |
| < 20 | COc1cc2ncc(C#N)c(NC(=O)c3ccc(Cl)cc3Cl)c2cc1OC |
| 52 | COc1cc(OC)c2c(Nc3ccc(Cl)cc3Cl)c(C#N)cnc2c1 |

Second part, the compound before the results:

| SMILES | inhibition [%] |
| --- | --- |
| N#Cc1cnc2cc(O)c(O)cc2c1Nc1ccc(Cl)cc1Cl | < 20 |
| COc1cc2/c(=N/c3ccc(Cl)cc3Cl)c(C#N)cn(C)c2cc1OC | < 20 |
| COc1cccc2c(Nc3ccc(Cl)cc3Cl)c(C#N)cnc12 | < 20 |
| CCOC(=O)c1cnc2cc(OC)c(OC)cc2c1Nc1ccc(Cl)cc1Cl | < 20 |
| COc1cc2ncc(C#N)c(N(C)c3ccc(Cl)cc3Cl)c2cc1OC | 32 |
| COc1cc2ncc(C(N)=O)c(Nc3ccc(Cl)cc3Cl)c2cc1OC | < 20 |
| N#Cc1cnc2ccccc2c1Nc1ccc(Cl)cc1Cl | < 20 |
| COc1cc2ncc(C#N)c(Oc3ccc(Cl)cc3Cl)c2cc1OC | 37 |

From ChEMBL document CHEMBL1134365, “Synthesis and Src kinase inhibitory activity of a series of 4-phenylamino-3-quinolinecarbonitriles” (J Med Chem, 2001)
